Data published in ChEMBL document CHEMBL3045347, “Natural products-based insecticidal agents 5. Design, semisynthesis and insecticidal activity of novel 4'-substituted benzenesulfonate derivatives of 4-deoxypodophyllotoxin against Mythimna separata Walker in vivo” (2010).
The source made the active and inactive calls. The calls are words filed in the database; no cut-off is given here.

Tests used:
[1] = tested on: Mythimna separata; assay: In vivo insecticidal activity against pre-third-instar larval stage of Mythimna separata (Oriental armyworm) in corn leaves assessed as induction of loss of body liquid at 1 mg/ml treated for 3 secs before larval infestation on corn leaves measured after 48 hr by leaf-dipping method; type: functional, organism-based
Outline: (§1)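 Leaf-dipping bioassay on pre-third-instar Mythimna separata larvae, with compounds applied at 1 mg/mL. Toosendanin, a commercial insecticide from Melia azedarach, served as the positive control.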

[2] = tested on: Mythimna separata; assay: In vivo insecticidal activity against pre-third-instar larval stage of Mythimna separata (Oriental armyworm) in corn leaves assessed as induction of larval immobility at 1 mg/ml treated for 3 secs before larval infestation on corn leaves measured after 48 hr by leaf-dipping method; type: functional, organism-based; outline: as §1
[3] = tested on: Mythimna separata; assay: In vivo insecticidal activity against pre-third-instar larval stage of Mythimna separata (Oriental armyworm) in corn leaves assessed as reduction in larval movement at 1 mg/ml treated for 3 secs before larval infestation on corn leaves measured after 24 hr by leaf-dipping method; type: functional, organism-based; outline: as §1
[4] = tested on: Mythimna separata; assay: In vivo insecticidal activity against pre-third-instar larval stage of Mythimna separata (Oriental armyworm) in corn leaves assessed as corrected mortality rate at 1 mg/ml treated for 3 secs before larval infestation on corn leaves measured after 30 days by leaf-dipping method; type: functional; settings: 720 h; outline: as §1
[5] = tested on: Mythimna separata; assay: In vivo insecticidal activity against pre-third-instar larval stage of Mythimna separata (Oriental armyworm) in corn leaves assessed as corrected mortality rate at 1 mg/ml treated for 3 secs before larval infestation on corn leaves measured after 20 days by leaf-dipping method; type: functional; settings: 480 h; outline: as §1
[6] = tested on: Mythimna separata; assay: In vivo insecticidal activity against pre-third-instar larval stage of Mythimna separata (Oriental armyworm) in corn leaves assessed as corrected mortality rate at 1 mg/ml treated for 3 secs before larval infestation on corn leaves measured after 10 days by leaf-dipping method; type: functional; settings: 240 h; outline: as §1
[7] = tested on: Mythimna separata; assay: In vivo insecticidal activity against pre-third-instar larval stage of Mythimna separata (Oriental armyworm) in corn leaves assessed as induction of molting to abnormal pupae at 1 mg/ml treated for 3 secs before larval infestation on corn leaves measured after 48 hr by leaf-dipping method; type: functional, organism-based; outline: as §1
[8] = tested on: Mythimna separata; assay: In vivo insecticidal activity against pre-third-instar larval stage of Mythimna separata (Oriental armyworm) in corn leaves assessed as inhibition of adult emergence at 1 mg/ml treated for 3 secs before larval infestation on corn leaves by leaf-dipping method; type: functional, organism-based; outline: as §1
[9] = tested on: Mythimna separata; assay: In vivo insecticidal activity against pre-third-instar larval stage of Mythimna separata (Oriental armyworm) in corn leaves assessed as inhibition of larval pupation at 1 mg/ml treated for 3 secs before larval infestation on corn leaves by leaf-dipping method; type: functional, organism-based; outline: as §1

Compound	Activity [1]	Activity [2]	Activity [3]	mortality at 1000 µg/mL [4] [%]	mortality at 1000 µg/mL [5] [%]	mortality at 1000 µg/mL [6] [%]	Activity [7]	Activity [8]	Activity [9]
COc1cc([C@@H]2c3cc4c(cc3C[C@H]3COC(=O)[C@@H]32)OCO4)cc(OC)c1OS(=O)(=O)c1ccc(Cl)c([N+](=O)[O-])c1	Active	Active	Active	42.9	20.7	3.3	Active	Active	Active
COc1cc([C@@H]2c3cc4c(cc3C[C@H]3COC(=O)[C@@H]32)OCO4)cc(OC)c1OS(=O)(=O)c1ccc(C)cc1	Active	Active	Active	21.4	10.3	3.3	Active	Active	Active
COc1cc([C@@H]2c3cc4c(cc3C[C@H]3COC(=O)[C@@H]32)OCO4)cc(OC)c1O [4'-DEMETHYLDEOXYPODOPHYLLOTOXIN]	Active	Active	Active	21.4	13.8	10	Active	Active	Active
COc1cc([C@@H]2c3cc4c(cc3C[C@H]3COC(=O)[C@@H]32)OCO4)cc(OC)c1OS(=O)(=O)c1cccc([N+](=O)[O-])c1	Active	Active	Active	60.7	27.6	26.7	Active	Active	Active
CC(=O)O[C@@H]1C[C@H](O)[C@@]23CO[C@@H](O)[C@]1(C)[C@@H]2C[C@@H](O)[C@]1(C)[C@@H]3C(=O)[C@H](OC(C)=O)[C@@]2(C)[C@H](c3ccoc3)C[C@H]3O[C@]321 [TOOSENDANIN]				46.4	34.5	30			
COc1cc([C@@H]2c3cc4c(cc3C[C@H]3COC(=O)[C@@H]32)OCO4)cc(OC)c1OS(=O)(=O)c1ccc(Br)cc1	Active	Active	Active	50	31	20	Active	Active	Active
COc1cc([C@@H]2c3cc4c(cc3C[C@H]3COC(=O)[C@@H]32)OCO4)cc(OC)c1OC [DESOXYPODOPHYLLOTOXIN]	Active	Active	Active	39.3	20.7	16.7	Active	Active	Active
COc1cc([C@@H]2c3cc4c(cc3C[C@H]3COC(=O)[C@@H]32)OCO4)cc(OC)c1OS(=O)(=O)c1ccc(Cl)cc1	Active	Active	Active	25	10.3	10	Active	Active	Active
COc1ccc(S(=O)(=O)Oc2c(OC)cc([C@@H]3c4cc5c(cc4C[C@H]4COC(=O)[C@@H]43)OCO5)cc2OC)cc1	Active	Active	Active	46.4	37.9	33.3	Active	Active	Active
CCc1ccc(S(=O)(=O)Oc2c(OC)cc([C@@H]3c4cc5c(cc4C[C@H]4COC(=O)[C@@H]43)OCO5)cc2OC)cc1	Active	Active	Active	35.7	27.6	13.3	Active	Active	Active
COc1cc([C@@H]2c3cc4c(cc3C[C@H]3COC(=O)[C@@H]32)OCO4)cc(OC)c1OS(=O)(=O)c1ccccc1	Active	Active	Active	35.7	13.8	16.7	Active	Active	Active
